# Shown are actives, neighbours in structure and some others; about 1.9% of the full set was active somewhere.
# RAD54 inh – blocks human RAD54 Holliday junction branch migration | FAM/BHQ fluorescence | inhibition, % at 10.4 µM | hit rate 0.14% among 360,000;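 active = mean normalized replicate activity at least 40 and at least half of replicates scoring 40 or more; inconclusive = only one of the two criteria met; inactive = mean below 40 and under half of replicates reaching 40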;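 note: 0% = median of neutral control wells and 100% = median of positive control wells; inhibitors cause a drop in the FAM fluorescence signal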
# Target sequence (Q92698 whole entry, looked up): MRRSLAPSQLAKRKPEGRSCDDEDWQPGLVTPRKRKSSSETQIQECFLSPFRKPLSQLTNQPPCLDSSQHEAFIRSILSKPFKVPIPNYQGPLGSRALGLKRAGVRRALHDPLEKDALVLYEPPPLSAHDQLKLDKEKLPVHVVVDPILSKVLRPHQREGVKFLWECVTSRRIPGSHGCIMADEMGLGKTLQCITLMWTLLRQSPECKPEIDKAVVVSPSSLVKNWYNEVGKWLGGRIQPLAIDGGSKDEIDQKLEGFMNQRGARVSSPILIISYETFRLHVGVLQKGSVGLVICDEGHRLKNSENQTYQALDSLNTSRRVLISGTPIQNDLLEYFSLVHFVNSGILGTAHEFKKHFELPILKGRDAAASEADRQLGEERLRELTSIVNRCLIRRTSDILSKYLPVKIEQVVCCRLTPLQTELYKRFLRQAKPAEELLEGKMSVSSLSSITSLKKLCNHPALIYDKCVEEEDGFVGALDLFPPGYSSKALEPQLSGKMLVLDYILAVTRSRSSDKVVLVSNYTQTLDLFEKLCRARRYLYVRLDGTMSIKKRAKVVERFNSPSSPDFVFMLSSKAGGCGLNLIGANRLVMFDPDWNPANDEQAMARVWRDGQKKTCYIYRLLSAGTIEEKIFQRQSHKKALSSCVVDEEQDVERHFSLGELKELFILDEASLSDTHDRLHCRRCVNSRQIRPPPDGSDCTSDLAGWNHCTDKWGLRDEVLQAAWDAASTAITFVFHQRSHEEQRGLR
# PglD DTNB – inhibitors of Campylobacter jejuni PglD acetyltransferase. AID 602405. hit rate 0.098% among 360,000. inhibition, % at 12.5 µM. purified PglD enzyme, DTNB colorimetric CoA detection; in the data active = inhibition above about 16%, passing the limit was not always enough; inconclusive = no clear call, values can overlap the other calls
# Cneo AK release – causes C. neoformans cell lysis; AID 651654; hit rate 0.2% among 360,000; lysis activity, % at 15 µM; adenylate kinase release luminescence, 4 h; normalised: neutral wells 0, clomiphene wells 100;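 active = mean lysis activity across replicates of at least 80%, whatever share of replicates individually reach that level; inactive = mean lysis activity below 80%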
#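 Material – log-phase Cryptococcus neoformans yeast cells · Input – 5 × 10^6 yeast cells/mL · Medium – fresh YPD growth medium · Doses – single compound concentration per well · Timing – static 4 h at 37 °C with compound, 1 h detection · Detection – adenylate kinase release luminescence · Read-out – signal increase indicating cell lysis · Control set – Clomiphene as positive lysis control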
# Ecoli rRNA inh – inhibits bacterial ribosomal RNA function over humanized ribosomes; E. coli WT GFP vs humanized-ribosome RFP mutants, fluorescence, 24 h; stronger effect = lower value; DMSO median 0, no signal -100; GFP signal change (wild-type ribosome), % (test concentration not listed); hit rate 1.6% among 350,000; AID 720706;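 active = significant combined selectivity score with lowered wild-type GFP, culture density cut under 30%, mutant RFP and density less affected; inactive = any of these conditions unmet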
# RAD52 inh – blocks human RAD52 DNA annealing | P43351 | recombinant RAD52 DNA annealing, FRET fluorescence | inhibition, % at 18.7 µM | hit rate 0.46% among 360,000 | AID 651710;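 active = every replicate showing at least 50% inhibition; inconclusive = mean inhibition at least 50% but not in every replicate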
# AID977621 – wild-type E. coli growth inhibition versus H69 humanized strain – H69 mutant RFP, wild-type GFP, cherry-pick, dose response; activity change, negative = inhibition at 50 µM; shares compounds with Ecoli rRNA inh; 1,900 tested, under 10 active; fluorescence, 24 h;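 active = Wild-type ribosome reporter drop at least double the humanized mutant ribosome reporter drop, growth loss under a set limit; inconclusive = no clear call, values can overlap the other calls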;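 note: wild-type GFP and H69 mutant RFP strains grown together 50/50 in each well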
# AID977628 – growth of wild-type and h24-humanized E. coli strains – h24 mutant RFP vs wild-type GFP, cherry-pick, dose response | shares compounds with Ecoli rRNA inh | E. coli WT GFP strain growth, fluorescence, 24 h | activity change, negative = inhibition at 50 µM | 1,900 tested, under 10 active;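 active = compound lowering the normal-ribosome reporter at least twice as much as the humanized-ribosome reporter, growth loss under a set limit; inconclusive = no clear call, values can overlap the other calls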;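 note: wild-type GFP and h24 humanized RFP strains co-cultured 1 to 1 per well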
# * = called active by the depositor; u = inconclusive; x = not tested or not shown.
SMILES,RAD54 inh,PglD DTNB,Cneo AK release,Ecoli rRNA inh,RAD52 inh,AID977621,AID977628
Cc1ccc(CNS(=O)(=O)c2ccc3c(c2)NC(=O)CS3)cc1,-3.4,2.8,6.6,-19.9*,-11.0,u,x
N#Cc1ccsc1NC(=O)CSc1nnc(NC2CC2)s1,-6.8,3.5,-3.6,-11.7*,-4.4,-13.2,-8.72
CCCc1nc2cc(C)c(Br)c(C)n2c1CC1CCCCC1,x,x,x,-20.1*,-5.6,x,-7.37
CC(C)Sc1sc(C(=O)O)c(-c2ccc(Cl)cc2)c1C#N,x,x,x,-43.3*,-22.1,-7.92,x
COc1ccccc1OCC(=O)Nc1ccc(S(=O)(=O)N2CCCC2)cc1,-5.2,-0.5,0.0,-10.5,-2.5,x,x
C[C@@H]1CN([C@@H](C)CO)C(=O)c2c(c3ccccc3n2C)-c2ccccc2CO[C@H]1CN(C)Cc1ccccc1,x,x,x,-37.7,x,x,x
COc1cccc(NC(=O)c2ccc(NCCCN3CCC(C)CC3)c([N+](=O)[O-])c2)c1,4.6,-2.5,-0.6,-25.4*,-29.1,-3.49,u
CCN(CC(=O)Nc1cccc(C#N)c1)CC(=O)Nc1cccc(OC)c1,-1.4,x,3.9,-22.5*,-16.7,-3.5,x
Cc1sc(NC(=O)CN2CCOCC2)nc1-c1ccc2c(c1)CCN2S(=O)(=O)c1ccccc1,-4.2,-4.9,-0.6,-20.8*,-27.2,-20.8,x
CNC[C@@H]1Oc2cc(Br)ccc2S(=O)(=O)N([C@@H](C)CO)C[C@H]1C,-12.7,-1.8,0.8,4.7,-13.3,x,x
C[C@@H]1CC(=O)NCC/C=C\C[C@H](c2cccc(Cl)c2)NC1=O,x,x,x,1.8,x,x,x
Cc1ccc(C(=O)NCC#N)cc1,x,x,x,2.4,-26.3,x,x
Cc1ccc(S(=O)(=O)Nc2ccc3c(c2)C(=O)N([C@@H](C)CO)C[C@@H](C)[C@H](CN(C)C(=O)c2ccccc2)OCCCC[C@@H](C)O3)cc1,1.9,2.1,-3.8,-22.6*,17.3,8.21,1.2
N#C/C(=C\Nc1ccc(Cl)cn1)S(=O)(=O)c1ccccn1,x,x,x,16.2,-11.3,x,x
CCc1ccc2nc(SCC(=O)Nc3ccccc3N3CCOCC3)c(C#N)cc2c1,x,x,x,-29.6*,-15.5,-11,-3.97
COCCN(Cc1cc2cc3c(cc2nc1Cl)OCO3)C(=O)Nc1ccc(OC)cc1,x,x,x,17.0,-2.2,x,x
CCOC(=O)CN1C(=O)C(CC)Oc2ccc(Cl)cc21 (stereo not given),4.0,-4.0,-3.9,-30.2*,-2.7,-14,-15.7
C[C@@H]1CN([C@@H](C)CO)C(=O)Cc2cc(NC(=O)Nc3cccc4ccccc34)ccc2O[C@H]1CN(C)S(C)(=O)=O,2.8,12.4,19.1,-1.3,-9.1,x,x
COc1ccc(C2CC(=O)CCN2S(=O)(=O)c2ccc(C)cc2)cc1 (stereo not given),7.0,0.8,1.8,-21.8*,-14.3,-6.08,u
O=C(Cc1cccc(NC(=O)C2CCN(C(=O)CCc3ccccc3)CC2)c1)Nc1cccc(C(=O)N2CCCC2)c1,6.0,-4.4,1.7,-18.8*,-39.7,-22.9,x
O=S(=O)(c1cccc(F)c1)N1CC[C@H]2[C@H](CO)Nc3ccc(C#Cc4cccc(F)c4)cc3[C@H]21,x,x,x,-3.6,x,x,x
CCNC(=O)C[C@H]1C=C[C@@H](NC(=O)C2CCOCC2)[C@@H](CO)O1,x,x,x,2.2,1.5,x,x
C[C@H](CO)N1C[C@H](C)[C@H](CN(C)Cc2cccc(F)c2)Oc2cc(C#CC3CC3)ccc2S1(=O)=O,-3.8,-1.9,55.5,-1.6,-15.2,x,x
COc1ccccc1N(C)S(=O)(=O)c1ccc(Cl)c(C(=O)NC2=NCCS2)c1,9.4,-0.6,4.7,-29.8*,-22.5,-15,u
Cc1cc(C)c(NC(=O)C(C)c2cccc(C(=O)c3ccccc3)c2)c(C)c1 (stereo not given),x,x,x,-17.3*,-11.6,-2.72,x
SMILES,RAD54 inh,PglD DTNB,Cneo AK release,Ecoli rRNA inh,RAD52 inh,AID977621,AID977628
C[C@@H]1CN([C@H](C)CO)C(=O)c2cc(NC(=O)c3ccncc3)ccc2O[C@@H](C)CCCCO[C@@H]1CN(C)Cc1ccncc1,2.2,3.2,-1.0,-1.6,-8.7,x,x
C[C@H](CO)N1C[C@H](C)[C@H](CN(C)C(=O)CCCN(C)C)OCCCC[C@H](C)Oc2ccc(NC(=O)Nc3ccc(F)cc3)cc2C1=O,4.6,-2.2,-2.1,2.6,23.9,x,x
CCOC(=O)c1sc(=S)n(C)c1NC(=O)c1ccc(C(C)(C)C)cc1,-3.4,3.6,-3.5,-31.5,-2.9,x,x
COc1cc(CCN(C(=O)c2cc3ccccc3[nH]2)C(c2ccccn2)c2nc3ccccc3[nH]2)cc(OC)c1 (stereo not given),3.8,1.7,-2.5,-26.0*,-21.0,-19.8,-10.8
CNC(=O)c1cc(C(=O)c2ccc(C(F)(F)F)cc2F)c[nH]1,x,x,x,-25.0*,1.7,-7,u
CCCN(CCC)CCCNc1ccc(C(=O)Nc2cccc(OC)c2)cc1[N+](=O)[O-],11.1,-2.6,1.4,-10.2,26.7,x,x
CSc1ccccc1NC(=O)CN(c1cccc(C)c1)S(C)(=O)=O,x,x,x,-20.2*,6.5,-13.5,x
Cc1cccc(C)c1NC(=O)CNC(=O)C(C)N1CCN(c2cccc(Cl)c2)CC1 (stereo not given),-2.4,1.1,-0.6,-22.0*,-0.8,x,-15.9
C=CCn1c(SCC(=O)Nc2ccc3c(c2)OCCO3)nnc1-c1ccco1,1.2,0.7,-1.7,-16.7*,-17.6,x,-14.2
COCCCNc1ccn2nc(-c3ccccc3)cc2n1,0.3,-6.6,3.3,-19.5*,-1.9,5.41,x
O=C(CC(c1ccccc1)c1ccccc1O)N1CCCC1 (stereo not given),-5.1,-5.0,6.1,-1.2,-4.3,x,x
CC(=O)N1CC2(C1)[C@H](c1ccc(-c3ccc(C#N)cc3)cc1)[C@@H](CO)N2C(=O)C1CC1,x,x,x,-0.2,-13.0,x,x
CN(C)C(=O)[C@H]1[C@H](CO)[C@H]2Cn3c(ccc(C4=CCCC4)c3=O)[C@@H]1N2Cc1ccccn1,x,x,x,2.3,-24.2,x,x
N#Cc1nc(-c2ccco2)oc1NCc1ccco1,2.9,5.9,-1.6,x,x,x,x
CC(C)Nc1nnc(SCC(=O)Nc2sccc2C#N)s1,0.9,3.7,-1.1,-25.4*,-9.3,x,u
C[C@H]1CN([C@@H](C)CO)C(=O)c2cc(/C=C/c3ccccc3)cnc2O[C@H]1CN(C)C(=O)C1CC1,x,x,x,1.1,x,x,x
CS(=O)(=O)N1CCCC(C(=O)Nc2cccc(F)c2)C1 (stereo not given),-1.7,-0.4,0.7,7.1,-4.2,x,x
Cc1ccc(S(=O)(=O)Nc2ccc3c(c2)C(=O)N([C@@H](C)CO)C[C@@H](C)[C@@H](CN(C)C(=O)c2ccccc2)OCCCC[C@H](C)O3)cc1,4.7,-0.5,-1.8,0.3,18.9,x,x
